Avidin bead fluor – compound fluoresces at 488/530 nm on avidin beads | fluorescence (KMESF) at 10 µM | AID 1775 | compound fluorescence 488/530 nm, flow cytometry; stronger effect = higher value | 220,000 compounds, 0.38% hits; in the data active means fluorescence above about 47
GSH fluor – compound fluoresces at 488/530 nm on GSH beads. GSH beads flow cytometry, compound fluorescence 488/530 nm; stronger effect = higher value. fluorescence (KMESF) at 10 µM. 190,000 compounds, 0.25% hits; in the data active means fluorescence above about 89;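 further: glutathione beads carrying GST-tagged Bcl family fusion proteins plus one bare bead set; values are compound well signal with DMSO vehicle wells as background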
Arrestin-AP2 inh – blocks beta-arrestin peptide binding to AP2 adaptin | FITC-arrestin peptide / GST-AP2 beads, flow cytometry; AP2 beta2 appendage carries R879A mutation | inhibition, % at 10 µM | 340,000 compounds, 0.31% hits | AID 504490;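 active means inhibition above a set limit, near 3 SD of compounds lacking own fluorescence, cut at about 54% in these data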;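 further: plate controls were DMSO wells for no effect and 5 µM unlabelled arrestin peptide for full effect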
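System: GST-AP2 R879A bound to glutathione beads, E. coli-expressed. Also added: 50 nM FITC-arrestin peptide. Schedule: compound with beads 12 min RT, then probe 1 h RT. Signal: bead flow cytometry, FITC channel. Read-out basis: percent response.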
Pemphigus Ab inh – human desmoglein-3 autoantibody binding inhibition; binding (percent of control), % at 10 µM; DSG3-coupled beads, scFv-anti-DSG3-GFP binding, flow cytometry; stronger effect = lower value; 310,000 compounds, 0.48% hits;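 active means binding more than 3 SD below its plate's average and above zero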;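 further: hits lower antibody fragment binding to DSG3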
Target sequence (P32926 whole entry, looked up, the tested form may be a part): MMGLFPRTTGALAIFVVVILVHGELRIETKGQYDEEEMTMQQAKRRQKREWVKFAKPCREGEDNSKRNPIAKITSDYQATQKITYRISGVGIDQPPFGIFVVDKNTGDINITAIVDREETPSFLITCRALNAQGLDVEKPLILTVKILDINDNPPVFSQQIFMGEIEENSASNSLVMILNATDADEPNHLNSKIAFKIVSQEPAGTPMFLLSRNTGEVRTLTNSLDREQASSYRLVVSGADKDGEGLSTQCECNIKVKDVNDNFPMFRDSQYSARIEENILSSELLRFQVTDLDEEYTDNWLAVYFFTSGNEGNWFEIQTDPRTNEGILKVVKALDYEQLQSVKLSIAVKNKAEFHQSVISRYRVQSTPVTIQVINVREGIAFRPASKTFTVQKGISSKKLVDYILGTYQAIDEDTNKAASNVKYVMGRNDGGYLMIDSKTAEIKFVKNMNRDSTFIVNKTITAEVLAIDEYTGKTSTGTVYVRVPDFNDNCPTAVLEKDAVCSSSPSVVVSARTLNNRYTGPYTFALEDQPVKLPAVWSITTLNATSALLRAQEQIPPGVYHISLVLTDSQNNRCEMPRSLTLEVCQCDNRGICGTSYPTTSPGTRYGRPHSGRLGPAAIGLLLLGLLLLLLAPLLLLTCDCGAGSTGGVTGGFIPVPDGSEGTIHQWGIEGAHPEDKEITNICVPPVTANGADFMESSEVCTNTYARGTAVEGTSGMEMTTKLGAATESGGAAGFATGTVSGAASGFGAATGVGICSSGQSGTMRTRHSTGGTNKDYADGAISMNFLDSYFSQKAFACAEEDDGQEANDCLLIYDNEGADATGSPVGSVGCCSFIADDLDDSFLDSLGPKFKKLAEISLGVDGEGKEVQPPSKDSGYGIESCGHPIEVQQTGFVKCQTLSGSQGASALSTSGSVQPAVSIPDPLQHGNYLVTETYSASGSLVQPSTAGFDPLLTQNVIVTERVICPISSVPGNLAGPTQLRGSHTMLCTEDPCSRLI
* hit, by the source's call; i = inactive; ? = inconclusive; · = no result given. Only some compounds are listed: those with a hit (about 1.1% of all), similar ones and a draw of the others.

SMILES	Avidin bead fluor	GSH fluor	Arrestin-AP2 inh	Pemphigus Ab inh
COc1cccc(CNC(=O)CCC2CCCN(C(=O)c3ccccc3N(C)C)C2)c1 (stereo not given)	·	·	30	102
Cc1[nH]c2ccccc2c1/C=N/NC(=O)c1cccc([N+](=O)[O-])c1	11	9	6	60*
Cc1cc(C(=O)NCC(=O)OCC(=O)NCC2CCCO2)ccc1[N+](=O)[O-] (stereo not given)	·	·	22	50*
CCn1c(CSc2nc3ccccc3s2)nnc1SCC(=O)c1ccc(Cl)cc1	15	12	16	106
CCOC(=O)C(NC(=O)C1C(C)N1S(=O)(=O)c1ccc(C)cc1)C(=O)OCC (stereo not given)	·	·	-11	110
COc1cc(C2C(=O)c3ccccc3C2=O)ccc1O	·	·	7	107
COc1cc(/C=N/NC(=O)c2ccc(O)cc2)ccc1Oc1ccc([N+](=O)[O-])cn1	11	18	-4	83
CN(CCO)C(=O)c1cccc2c1-c1ccccc1C2=O	8	259*	33	101
NC(=O)CCC(C(=O)O)N1C(=O)c2ccc(O)cc2C1=O (stereo not given)	6	·	31	94
Cc1ccc(C)n1NC(=O)c1cccs1	13	41	-1	83*
COc1ccc(/C(N)=N/OC(=O)c2ccc3c(c2)OCO3)cc1	48*	10	6	·
COc1ccc(-c2cc(-c3ccccc3)nc(SCC(=O)Nc3nccs3)c2C#N)cc1	56*	14	52	92
COc1ccc(Cl)cc1S(=O)(=O)NC(C)C(=O)NCc1cccnc1 (stereo not given)	·	·	7	115
CC(=O)c1ccc(N(CC(=O)NC2CCCCC2)C(=O)CNC(=O)c2ccco2)cc1	·	·	20	37*
O=C(/C=C/c1cc([N+](=O)[O-])ccc1OC(F)F)NCc1ccc(Cl)cc1	8	264*	24	105
S=C1COC(c2ccccc2)N1c1ccccc1 (stereo not given)	5	142*	3	106
O=C(/C=C/c1ccco1)NC(=S)NNC(=O)c1ccco1	7	16	14	60*
O=C(Nc1ccc(C(=O)N2CCCC2)cc1)C1CC1	·	·	9	107
CCn1c(N2CCN(S(=O)(=O)c3ccc(Cl)cc3)CC2)nc2ccccc21	8	52	13	-37*
CCn1c(CSc2nc3ccccc3s2)nnc1SCC(=O)c1ccc(O)c(O)c1	4	268*	-3	102
CCOC(=O)C(Cc1ccnc2ccccc12)=NO	·	·	-5	115
O=C(/C=C/c1ccc(-c2cccc([N+](=O)[O-])c2)o1)N1CCOCC1	7	·	-7	86*
COc1ccc(OC)c(NC(=O)COC(=O)c2ccc(S(=O)(=O)N3CCOCC3)cc2)c1	7	276*	4	105
O=C(CCN1C(=O)/C(=C/c2ccccc2)SC1=S)NC1CCS(=O)(=O)C1 (stereo not given)	·	·	-7	99
COc1ccc(CNC(=O)CN(Cc2ccc(F)cc2)C(=O)CCC(=O)Nc2nccs2)cc1	·	·	6	114
SMILES	Avidin bead fluor	GSH fluor	Arrestin-AP2 inh	Pemphigus Ab inh
Cc1ccc(S(=O)(=O)NCC(c2ccc3c(c2)OCO3)N2CCOCC2)cc1 (stereo not given)	·	·	-4	101
COC(=O)c1sc2ccccc2c1N	7	17	1	99
Cc1ccsc1CCNC(=O)C1CCC(=O)N(CCc2cccc(F)c2)C1 (stereo not given)	·	·	-2	110
CCOc1ccc(-c2nnn(CC(=O)Nc3ccccc3OC)n2)cc1OCC	21	17	-12	115
Cc1nc2ccccc2nc1OCC(=O)Nc1ccc2ccccc2c1	14	8	1	65*
CCNC(=O)c1c(NC(=O)c2cc(-c3cc(C)cc(C)c3O)n[nH]2)sc2c1CCCC2	·	·	14	89
Cc1nn(-c2cc(N3CCOCC3)ccc2[N+](=O)[O-])c(=O)c2ccccc12	67*	17	-2	103
CCCCc1ccc(NC(=O)NCc2ccccn2)cc1	·	·	-4	104
Cc1nc(Nc2ccccc2F)c2oc3ccccc3c2n1	·	·	2	100
O=C(NCCc1cccs1)c1ccc(CS(=O)Cc2cccc(Cl)c2)o1 (stereo not given)	·	·	·	103
Cc1nc2ccc(NC(=O)Cc3ccccc3F)cc2s1	53*	17	-10	53
C=C(C)C1CC=C(CN2CCN(Cc3ccccc3)CC2)CC1 (stereo not given)	·	·	0	102
CN(Cc1cccnc1)C(=O)c1ccc2nc(Cc3ccccc3F)oc2c1	·	·	14	102
CC(=O)c1c(C)n(CC(=O)NCc2ccco2)c2ccccc12	8	17	11	115
Cc1ccc(Cn2cnc3c(nnn3Cc3ccc(Cl)cc3)c2=O)cc1	24	10	4	73*
C=CCn1c(SCC(=O)Nc2ccc(N3CCOCC3)cc2)nnc1-c1ccco1	·	·	2	112
N#Cc1sc2nc(-c3cccs3)cc(-c3ccccc3)c2c1N	22	54	3	96
COC(=O)[C@@]12CCCN1[C@H](c1ccc(-c3ccc4c(c3)OCO4)cc1)[C@H]1C(=O)N(C)C(=O)[C@H]12	·	·	0	102
CN(C)S(=O)(=O)c1ccc(N2CCCC2)c(C(=O)NNC(=O)c2ccc(Br)cc2)c1	·	·	21	101
CN(Cc1ccccc1)C(=O)CCC1CCN(S(C)(=O)=O)CC1	·	·	2	96
CCOC(=O)c1[nH]c(C)c(C(=O)Nc2ccccc2F)c1C	108*	25	10	98
CCCn1c2ccccc2c2cnn(CC(=O)NC3CCCC(C)C3C)c(=O)c21 (stereo not given)	·	·	-14	105
O=C(O)c1ccccc1C(=O)Nc1ccc(-n2nccc2C(F)(F)F)cc1	4	·	10	·
N#C/C(=C/c1ccc(-c2ccc([N+](=O)[O-])cc2)o1)C(=O)Nc1nc(-c2cccs2)cs1	·	·	6	74*
Cc1cccc2sc(NC(=O)c3cc(S(=O)(=O)N(C)C)ccc3N3CCCC3)nc12	8	8	23	94
SMILES	Avidin bead fluor	GSH fluor	Arrestin-AP2 inh	Pemphigus Ab inh
COc1ccc2nc(/C=N/NC(=O)CCCCCNC(=O)OC(C)(C)C)ccc2c1	8	·	11	·
COC(=O)CSc1nnc(-c2ccco2)n1Cc1ccco1	72*	27	2	93
COc1ccccc1OCCC(=O)OCC(=O)Nc1ccc2c(c1)OCO2	·	·	11	·
O=C(NC1CCCCCC1)c1ccc([N+](=O)[O-])s1	·	·	-8	98
CC(C)(C)c1ccc(C(=O)CC(=O)c2cc(Cl)ccc2O)cc1	8	245*	-2	104
CCN1/C(=C/C=C/c2oc3ccc4ccccc4c3[n+]2CC)Oc2ccc3ccccc3c21	59*	205*	·	·
O=C(N/C(=C\c1ccccc1)C(=O)N1CCOCC1)c1ccccc1Br	·	·	6	·
COc1cc(C(=O)Nc2ccccc2N2CCOCC2)ccc1OCC(=O)N1CCOCC1	·	·	31	?
COc1ccc(N2CCN(C(=O)c3ccc(COc4ccc5c(C)cc(=O)oc5c4)cc3)CC2)cc1	84*	24	7	99
CN(C)N=C1c2cc(S(=O)(=O)N(C)C)ccc2-c2ccc(S(=O)(=O)N(C)C)cc21	·	·	-5	100
O=C(Nc1cccc(Cl)c1)NC1(C(=O)NCc2cccs2)CCCCC1	138*	25	2	119
Cc1ccc(NC(=O)c2cc(N3C(=O)C=CC3=O)ccc2Cl)cc1C	1	7	14	89*
Cc1cc([N+](=O)[O-])nn1CC(=O)NCCCn1ccnc1	103*	20	-4	89
CCc1nc2sc(C)c(C)c2c(=O)n1CCO	52*	28	-5	106
